Assay results pooled from the literature.
Lines come from different studies, so protocols differ.
Target: D(2) dopamine receptor (DRD2, Homo sapiens, UniProt P14416)

COc1ccccc1N1CCN(CCCCN2CCc3ccccc3C2=O)CC1  inhibition (ligand displacement, radioligand; 10 µM): 97.5%
CNc1nc2cc(OCCCCN3CCN(c4cccc5ccc(C)nc45)CC3)ccc2s1  Emax (β-arrestin recruitment, agonist; HTLA): < 20%
CC(=O)C1=C(C)N(c2cccc(C(F)(F)F)c2)C(=O)N[C@H]1c1ccc(C#N)nc1  inhibition (ligand displacement; 10 µM): -1.53%
CCc1ccc(N2CCN(CC(O)COc3ccc(C(C)=O)cc3OC)CC2)cc1 (stereo not shown)  inhibition (enzyme activity, inhibitor; 10 µM): 11.2%
C[C@H](c1ccnc(Nc2nc3ccc(-c4cc(N(C)C)ncn4)cc3[nH]2)c1)N1CCN(C(=O)CC(F)(F)F)CC1  inhibition (ligand displacement; 10 µM): 5.66%
COc1ccc(N2CCN(CC(O)COc3ccc(C(C)=O)cc3OC)CC2)cc1 (stereo not shown)  inhibition (enzyme activity, inhibitor; 10 µM): 27.4%
Cc1cc(Nc2nccc(C)n2)cc(-c2cnc([C@@]3(O)CC[C@H](C(=O)O)C(C)(C)C3)s2)c1  inhibition (ligand displacement; 10 µM): -3.52%
O=C(CCCN1CCC(O)(c2ccc(Br)cc2)CC1)c1ccc(F)cc1  kon (binding): 2.67e+06 M⁻¹ s⁻¹
CC(C)c1nc2cc(OCCCCN3CCN(c4cccc5c4OCCN5)CC3)ccc2s1  Emax (β-arrestin recruitment, agonist; HTLA): 36%
CO[C@H]1CC[C@H](CNc2ccc(S(=O)(=O)NC(=O)c3ccc(N4CCN(CC5=C(c6ccc(Cl)cc6)CC(C)(C)CC5)CC4)cc3Oc3cnc4[nH]ccc4c3)cc2[N+](=O)[O-])CC1  inhibition (ligand displacement; 10 µM): -24%
Cc1[nH]n(-c2ccc([N+](=O)[O-])cc2)c(=O)c1C=NCCN1CCN(C(=O)c2cccc(F)c2)CC1  inhibition (enzyme activity, inhibitor; 10 µM): 20.6%
Clc1cncc(OC[C@H]2CN(CCN3CCc4ccccc43)CCO2)c1  inhibition (ligand displacement, radioligand; 10 µM): 37.8%
CC(=O)Nc1ccc(N2CC(O)=C(c3nc4ccccc4[nH]3)C2=N)cc1  inhibition (enzyme activity, inhibitor; 10 µM): 17.1%
O=C1c2ccccc2CCN1CCCCN1CCN(c2cccc(Cl)c2Cl)CC1  inhibition (ligand displacement, radioligand; 10 µM): 99.3%
O=C1C2CCCN2C(=O)N1CCCCN1CCN(c2cccc(Cl)c2)CC1 (stereo not shown)  inhibition (enzyme activity, inhibitor; 10 µM): 65.4%
COc1cccc(OC[C@@H]2CN(CCN3CCc4ccccc43)CCO2)c1  inhibition (ligand displacement, radioligand; 10 µM): 36.5%
COc1cc(OC)c(OC)cc1CN1CCN(Cc2c[nH]c3ccccc23)CC1  inhibition (enzyme activity, inhibitor; 10 µM): 34.6%
O=C(CN1CCO[C@H](COc2cccnc2)C1)N1CCc2ccccc21  inhibition (ligand displacement, radioligand; 10 µM): 9.9%
O=C(c1ccccc1Cl)N1CCN(CCNc2cc(=O)oc3ccccc23)CC1  inhibition (enzyme activity, inhibitor; 10 µM): 31.2%
COc1ccc2c(c1)CN(CCCN1CCN(c3ccccc3OC)CC1)C2=O  inhibition (ligand displacement, radioligand; 10 µM): 82.1%
O=C(O)[C@H]1[C@H](Cn2nnc3ccccc3c2=O)CC[C@@H]1C(=O)c1ccc(OCCC2CCOCC2)cc1  inhibition (ligand displacement; 10 µM): 30.3%
Cc1ccc(OC[C@H]2CN(CCN3CCc4ccccc43)CCO2)cn1  inhibition (ligand displacement, radioligand; 10 µM): 16.2%
CS(=O)(=O)c1cc(C2(NC(=O)c3cncc4c3cnn4-c3ccc(F)cc3)CC2)ccn1  inhibition (cell-free assay; 10 µM): 6.62%
O=C1c2ccccc2CCN1CCCCN1CCN(c2ccccn2)CC1  inhibition (ligand displacement, radioligand; 10 µM): 86.6%
CCC(=NO)C(C)=Cc1ccc(F)c(C)c1  inhibition (ligand displacement; 10 µM): -6.57%
